Measurements as given in ChEMBL document CHEMBL3112425, “Design, synthesis, and structure-activity relationship studies of a potent PACE4 inhibitor” (J Med Chem, 2014).
Square brackets hold non-standard residues; d marks the D form. Peptide text beside a SMILES is read from it. * marks the point of attachment. Phe(4-guanidino) = N=C(N)Nc1ccc(C[C@H](N)C(=O)O)cc1; NH(4-amidinobenzyl) = N=C(N)c1ccc(CN*)cc1; X2 = N=C(N)NCCCN(CC(N)=O)N*; Nle = CCCC[C@H](N)C(=O)O

Legend:
[1] = Acute toxicity in human DU145 cells assessed as cell death/lysis at 100 uM after 4 hrs by LDH assay; format: cell-based, DU-145; details: read-out: INH
Procedure, shortened: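 DU145 cells (RPMI 1640, 5% FBS, 37 °C, 5% CO2) plated; 24 h later peptides added at 100 μM. After 4 h, release of lactate dehydrogenase into the medium was quantified enzymatically with a commercial LDH cytotoxicity kit as the measure of acute membrane damage/lysis.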

DU-145 = assay: Cytotoxicity against human DU145 cells after 72 hrs by MTT assay; format: functional, cell-based; details: DU-145, 72 h
Procedure, shortened: (§1)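 Prostate cancer cells were kept in RPMI 1640 at 37 °C, 5% CO2, with 5% FBS for DU145 and 10% FBS for LNCaP and PC3. After 24 h, medium was changed and peptides added at various concentrations, up to 350 μM. Viability was read by MTT after 72 h treatment. IC50 from dose–response curves, triplicate, mean ± SEM.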

Furin = Furin (Homo sapiens, UniProt P09958); assay: Inhibition of human recombinant furin expressed in drosophila schneider 2 cells using pyroGlu-Arg-Thr-Lys-Arg-AMC as substrate after 1 hr
Sequence of Furin (P09958 whole entry): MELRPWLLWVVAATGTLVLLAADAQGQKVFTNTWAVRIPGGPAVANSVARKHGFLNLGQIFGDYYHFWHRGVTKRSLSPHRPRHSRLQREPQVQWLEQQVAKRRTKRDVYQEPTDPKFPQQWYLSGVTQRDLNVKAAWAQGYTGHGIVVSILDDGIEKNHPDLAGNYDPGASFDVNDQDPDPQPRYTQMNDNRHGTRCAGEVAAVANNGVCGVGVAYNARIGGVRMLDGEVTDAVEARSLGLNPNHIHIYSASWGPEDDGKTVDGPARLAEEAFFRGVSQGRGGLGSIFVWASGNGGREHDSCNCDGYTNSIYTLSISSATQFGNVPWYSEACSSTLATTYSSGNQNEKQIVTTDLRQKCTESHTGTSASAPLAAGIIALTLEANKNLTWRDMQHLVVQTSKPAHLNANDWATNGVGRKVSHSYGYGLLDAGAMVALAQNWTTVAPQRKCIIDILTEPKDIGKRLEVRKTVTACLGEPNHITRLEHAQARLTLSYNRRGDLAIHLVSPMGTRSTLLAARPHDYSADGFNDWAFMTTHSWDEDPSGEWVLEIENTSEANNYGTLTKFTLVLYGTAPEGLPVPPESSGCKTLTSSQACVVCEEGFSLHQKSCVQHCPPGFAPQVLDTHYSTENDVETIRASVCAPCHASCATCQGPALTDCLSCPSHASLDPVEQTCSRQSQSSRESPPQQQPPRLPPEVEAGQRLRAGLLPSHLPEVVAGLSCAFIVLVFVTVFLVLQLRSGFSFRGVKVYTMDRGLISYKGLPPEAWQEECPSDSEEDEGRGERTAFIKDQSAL
Procedure, shortened: (§2)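 Human enzymes were expressed in Drosophila S2 cells and purified. Fluorogenic pyroGlu-RTKR-AMC was used at fixed concentration with varied inhibitor, 37 °C over 1 h. Buffers: furin, 100 mM Hepes pH 7.5, 1 mM CaCl2, 1 mM β-mercaptoethanol, 1.8 mg/mL BSA; PACE4 and PC7, 20 mM Bis-Tris pH 6.5, 1 mM CaCl2, 1.8 mg/mL BSA; PC2, same buffer at pH 5.7. Ki from IC50 (Cheng–Prusoff), or apparent Ki (Morrison) for tight binders. Triplicate, mean ± SD.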

PC-3 [2] = assay: Cytotoxicity against human PC3 cells up to 350 uM after 72 hrs by MTT assay; format: functional; procedure, shortened: as §1
LNCaP = assay: Cytotoxicity against human LNCAP cells after 72 hrs by MTT assay; format: functional, cell-based; procedure, shortened: as §1
[3] = target: T1, Proprotein convertase subtilisin/kexin type 6 (Homo sapiens, UniProt P29122); assay: Inhibition of human recombinant PACE4 expressed in drosophila schneider 2 cells using pyroGlu-Arg-Thr-Lys-Arg-AMC as substrate after 1 hr; procedure, shortened: as §2
T1 sequence (P29122 whole entry): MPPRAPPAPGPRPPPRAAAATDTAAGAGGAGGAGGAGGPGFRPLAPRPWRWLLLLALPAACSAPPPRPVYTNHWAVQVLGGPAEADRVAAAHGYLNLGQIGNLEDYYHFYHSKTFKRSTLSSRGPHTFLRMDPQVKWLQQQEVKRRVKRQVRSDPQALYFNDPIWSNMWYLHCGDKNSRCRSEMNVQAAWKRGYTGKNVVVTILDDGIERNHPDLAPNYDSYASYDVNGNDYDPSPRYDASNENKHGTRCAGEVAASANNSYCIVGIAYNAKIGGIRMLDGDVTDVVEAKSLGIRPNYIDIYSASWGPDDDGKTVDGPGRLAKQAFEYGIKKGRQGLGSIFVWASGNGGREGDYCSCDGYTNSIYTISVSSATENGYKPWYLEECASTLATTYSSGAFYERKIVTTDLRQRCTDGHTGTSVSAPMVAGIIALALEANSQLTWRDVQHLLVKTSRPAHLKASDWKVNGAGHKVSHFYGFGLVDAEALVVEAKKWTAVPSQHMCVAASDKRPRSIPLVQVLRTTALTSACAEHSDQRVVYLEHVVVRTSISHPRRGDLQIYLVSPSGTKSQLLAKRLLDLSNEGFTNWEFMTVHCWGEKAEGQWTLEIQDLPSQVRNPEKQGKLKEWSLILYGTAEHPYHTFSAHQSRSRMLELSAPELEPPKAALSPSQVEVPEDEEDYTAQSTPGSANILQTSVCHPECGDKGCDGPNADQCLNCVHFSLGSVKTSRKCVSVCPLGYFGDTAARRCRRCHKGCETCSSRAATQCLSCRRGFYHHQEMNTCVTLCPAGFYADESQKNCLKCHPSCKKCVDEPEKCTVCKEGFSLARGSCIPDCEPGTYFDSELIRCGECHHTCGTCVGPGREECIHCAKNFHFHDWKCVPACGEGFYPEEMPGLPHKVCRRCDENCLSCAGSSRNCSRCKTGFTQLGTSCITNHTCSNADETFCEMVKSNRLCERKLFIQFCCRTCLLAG

Plasma = assay: Drug degradation in CD-1 mouse plasma at 0.5 ug/uL after 30 mins by MALDI-TOF MS analysis; format: ADME, cell-free; details: 0.5 h
Procedure, shortened: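 For fragment mapping, 100 μg peptide was incubated in murine plasma at 37 °C. At each time point, plasma samples were quenched with 3% TFA. Proteins were precipitated with 2 volumes acetonitrile and centrifuged at 17 000g. Supernatants were analyzed by MALDI-TOF MS for C-terminally truncated fragments.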

PC-3 [4] = assay: Cytotoxicity against human PC3 cells after 72 hrs by MTT assay; format: functional, cell-based; details: PC-3, 72 h; procedure, shortened: as §1
[5] = Half life in CD-1 mouse plasma at 0.5 ug/uL by RP-HPLC analysis; format: ADME, cell-free
Procedure, shortened: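 Peptides at 0.5 μg/μL were incubated at 37 °C in heparinized plasma pooled from mixed-sex CD1 mice. At each time point the reaction was stopped with 1 M guanidinium-HCl, then acetonitrile, and proteins were spun out. Supernatant peptide AUC (RP-HPLC) was compared with non-incubated samples. Half-life came from a one-phase decay fit. Run ≥3 times, duplicate per time point.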

Compound | Ki (Furin) [nM] | Ki [3] [nM] | Stability (Plasma) | half-life at 0.5 ug/uL [5] [h] | cytotoxicity at 4 h, 100 µM [1] [%] | IC50 (DU-145) [nM] | inhibition (INH) (PC-3 [2]) [%] | IC50 (LNCaP) [nM] | IC50 (PC-3 [4]) [nM]
CCCC[C@H](NC(C)=O)C(=O)N[C@@H](CCCC)C(=O)N[C@@H](CC(C)C)C(=O)N[C@@H](CC(C)C)C(=O)N[C@@H](CCCN=C(N)N)C(=O)N[C@H](C(=O)N[C@@H](CCCCN)C(=O)N[C@@H](CCCN=C(N)N)C(N)=O)C(C)C | 950 | 57 |  |  |  |  |  |  | 
CCCC[C@H](NC(C)=O)C(=O)N[C@@H](CC(C)C)C(=O)N[C@@H](CC(C)C)C(=O)N[C@@H](CCCC)C(=O)N[C@@H](CCCNC(=N)N)C(=O)N[C@H](C(=O)N[C@@H](CCCCN)C(=O)N[C@@H](CCCNC(=N)N)C(N)=O)C(C)C | 680 | 14 | Unstable |  | < 5 | 40000 | <50 | 90000 | 
CC(=O)N[C@@H](CC(C)C)C(=O)N[C@H](CC(C)C)C(=O)N[C@@H](CC(C)C)C(=O)N[C@@H](CC(C)C)C(=O)N[C@@H](CCCN=C(N)N)C(=O)N[C@H](C(=O)N[C@@H](CCCCN)C(=O)N[C@@H](CCCN=C(N)N)C(N)=O)C(C)C | 2800 | 700 |  |  |  |  |  |  | 
CC(=O)N[C@@H](CC(C)C)C(=O)N[C@@H](CC(C)C)C(=O)N[C@H](CC(C)C)C(=O)N[C@@H](CC(C)C)C(=O)N[C@@H](CCCNC(=N)N)C(=O)N[C@H](C(=O)N[C@@H](CCCCN)C(=O)N[C@@H](CCCNC(=N)N)C(N)=O)C(C)C | 980 | 6260 |  |  | < 5 | 190000 | <50 | 130000 | 
CC(=O)N[C@@H](CC(C)C)C(=O)N[C@@H](CC(C)C)C(=O)N[C@@H](CC(C)C)C(=O)N[C@H](CC(C)C)C(=O)N[C@@H](CCCNC(=N)N)C(=O)N[C@H](C(=O)N[C@@H](CCCCN)C(=O)N[C@@H](CCCNC(=N)N)C(N)=O)C(C)C | 9550 | 14000 |  |  |  |  |  |  | 
CC(=O)N[C@@H](CC(C)C)C(=O)N[C@@H](CC(C)C)C(=O)N[C@@H](CC(C)C)C(=O)N[C@@H](CC(C)C)C(=O)N[C@@H](CCCNC(=N)N)C(=O)N[C@H](C(=O)N[C@@H](CCCCN)C(=O)NN(CCCNC(=N)N)CC(N)=O)C(C)C (Ac-LLLLRVK-X2) | 1120 | 400 |  | 5.6 | < 5 | 270000 | <50 | 240000 | 
CC(=O)N[C@@H](CC(C)C)C(=O)N[C@@H](CC(C)C)C(=O)N[C@@H](CC(C)C)C(=O)N[C@@H](CC(C)C)C(=O)N[C@@H](CCCNC(=N)N)C(=O)N[C@H](C(=O)N[C@@H](CCCCN)C(=O)NCc1ccc(C(=N)N)cc1)C(C)C (Ac-LLLLRVK-{NH(4-amidinobenzyl)}) |  |  |  |  |  | 25000 |  | 40000 | 150000
CCCC[C@H](NC(=O)[C@H](CC(C)C)NC(=O)[C@H](CC(C)C)NC(=O)[C@H](CC(C)C)NC(C)=O)C(=O)N[C@@H](CCCNC(=N)N)C(=O)N[C@H](C(=O)N[C@@H](CCCCN)C(=O)N[C@@H](CCCNC(=N)N)C(N)=O)C(C)C (Ac-LLL[Nle]RVKR-NH2) |  |  |  |  |  | 110000 | <50 | 220000 | 

Now from value to compound, other results behind:

Ki (Furin) [nM] | Ki [3] [nM] | Stability (Plasma) | half-life at 0.5 ug/uL [5] [h] | Compound | cytotoxicity at 4 h, 100 µM [1] [%] | IC50 (DU-145) [nM] | inhibition (INH) (PC-3 [2]) [%] | IC50 (LNCaP) [nM] | IC50 (PC-3 [4]) [nM]
650 | 21 |  |  | CCCC[C@H](NC(C)=O)C(=O)N[C@@H](CC(C)C)C(=O)N[C@@H](CC(C)C)C(=O)N[C@@H](CC(C)C)C(=O)N[C@@H](CCCNC(=N)N)C(=O)N[C@H](C(=O)N[C@@H](CCCCN)C(=O)N[C@@H](CCCNC(=N)N)C(N)=O)C(C)C | < 5 | 150000 | <50 | 180000 | 
2550 | 500 |  |  | CCCC[C@H](NC(C)=O)C(=O)N[C@@H](CCCC)C(=O)N[C@@H](CCCC)C(=O)N[C@@H](CCCC)C(=O)N[C@@H](CCCNC(=N)N)C(=O)N[C@H](C(=O)N[C@@H](CCCCN)C(=O)N[C@@H](CCCNC(=N)N)C(N)=O)C(C)C |  |  |  |  | 
1070 | 60 |  |  | CCCC[C@H](NC(C)=O)C(=O)N[C@@H](CCCC)C(=O)N[C@@H](CC(C)C)C(=O)N[C@@H](CCCC)C(=O)N[C@@H](CCCN=C(N)N)C(=O)N[C@H](C(=O)N[C@@H](CCCCN)C(=O)N[C@@H](CCCN=C(N)N)C(N)=O)C(C)C |  |  |  |  | 
800 | 25 |  | 7.1 | CCCC[C@@H](NC(C)=O)C(=O)N[C@@H](CC(C)C)C(=O)N[C@@H](CC(C)C)C(=O)N[C@@H](CC(C)C)C(=O)N[C@@H](CCCNC(=N)N)C(=O)N[C@H](C(=O)N[C@@H](CCCCN)C(=O)N[C@@H](CCCNC(=N)N)C(N)=O)C(C)C | < 5 | 80000 |  | 90000 | 150000
11000 | 960 |  |  | CC(=O)N[C@@H](CC(C)C)C(=O)N[C@@H](CC(C)C)C(=O)N[C@@H](CC(C)C)C(=O)N[C@@H](CC(C)C)C(=O)N[C@@H](CCCNC(=N)N)C(=O)N[C@H](C(=O)N[C@@H](CCCCN)C(=O)N[C@@H](Cc1ccc(NC(=N)N)cc1)C(N)=O)C(C)C (Ac-LLLLRVK[Phe(4-guanidino)]-NH2) |  |  |  |  | 
560 | 27 |  |  | CCCC[C@H](NC(=O)[C@H](CC(C)C)NC(=O)[C@H](CC(C)C)NC(=O)[C@H](CC(C)C)NC(C)=O)C(=O)N[C@@H](CCCN=C(N)N)C(=O)N[C@H](C(=O)N[C@@H](CCCCN)C(=O)N[C@@H](CCCN=C(N)N)C(N)=O)C(C)C (Ac-LLL[Nle]RVKR-NH2) | < 5 |  |  |  | 
2100 | 350 |  |  | CCCC[C@H](NC(=O)[C@H](CC(C)C)NC(=O)[C@H](CC(C)C)NC(C)=O)C(=O)N[C@@H](CCCC)C(=O)N[C@@H](CCCN=C(N)N)C(=O)N[C@H](C(=O)N[C@@H](CCCCN)C(=O)N[C@@H](CCCN=C(N)N)C(N)=O)C(C)C (Ac-LL[Nle][Nle]RVKR-NH2) |  |  |  |  | 
980 | 39 |  |  | CCCC[C@H](NC(=O)[C@H](CC(C)C)NC(C)=O)C(=O)N[C@@H](CC(C)C)C(=O)N[C@@H](CC(C)C)C(=O)N[C@@H](CCCNC(=N)N)C(=O)N[C@H](C(=O)N[C@@H](CCCCN)C(=O)N[C@@H](CCCNC(=N)N)C(N)=O)C(C)C (Ac-L[Nle]LLRVKR-NH2) |  |  |  |  | 
2300 | 170 |  |  | CCCC[C@H](NC(=O)[C@H](CC(C)C)NC(C)=O)C(=O)N[C@@H](CCCC)C(=O)N[C@@H](CC(C)C)C(=O)N[C@@H](CCCN=C(N)N)C(=O)N[C@H](C(=O)N[C@@H](CCCCN)C(=O)N[C@@H](CCCN=C(N)N)C(N)=O)C(C)C (Ac-L[Nle][Nle]LRVKR-NH2) |  |  |  |  | 
